Source: ChEMBL document CHEMBL4354819, “Discovery of Novel Small Molecule Dual Inhibitors Targeting Toll-Like Receptors 7 and 8” (J Med Chem, 2019)
Values belong to the compound of their own block, whether it stands above or below them.

What was measured:
Toll-like receptor 8 = target: T1, Toll-like receptor 8 (Homo sapiens, UniProt Q9NR97); assay: Inhibition of human TLR8 expressed in HEK293 cells assessed as reduction in R848-induced NFkappaB production incubated for 16 hrs by quanti-blue SEAP assay; format: cell-based
T1 sequence (Q9NR97 whole entry): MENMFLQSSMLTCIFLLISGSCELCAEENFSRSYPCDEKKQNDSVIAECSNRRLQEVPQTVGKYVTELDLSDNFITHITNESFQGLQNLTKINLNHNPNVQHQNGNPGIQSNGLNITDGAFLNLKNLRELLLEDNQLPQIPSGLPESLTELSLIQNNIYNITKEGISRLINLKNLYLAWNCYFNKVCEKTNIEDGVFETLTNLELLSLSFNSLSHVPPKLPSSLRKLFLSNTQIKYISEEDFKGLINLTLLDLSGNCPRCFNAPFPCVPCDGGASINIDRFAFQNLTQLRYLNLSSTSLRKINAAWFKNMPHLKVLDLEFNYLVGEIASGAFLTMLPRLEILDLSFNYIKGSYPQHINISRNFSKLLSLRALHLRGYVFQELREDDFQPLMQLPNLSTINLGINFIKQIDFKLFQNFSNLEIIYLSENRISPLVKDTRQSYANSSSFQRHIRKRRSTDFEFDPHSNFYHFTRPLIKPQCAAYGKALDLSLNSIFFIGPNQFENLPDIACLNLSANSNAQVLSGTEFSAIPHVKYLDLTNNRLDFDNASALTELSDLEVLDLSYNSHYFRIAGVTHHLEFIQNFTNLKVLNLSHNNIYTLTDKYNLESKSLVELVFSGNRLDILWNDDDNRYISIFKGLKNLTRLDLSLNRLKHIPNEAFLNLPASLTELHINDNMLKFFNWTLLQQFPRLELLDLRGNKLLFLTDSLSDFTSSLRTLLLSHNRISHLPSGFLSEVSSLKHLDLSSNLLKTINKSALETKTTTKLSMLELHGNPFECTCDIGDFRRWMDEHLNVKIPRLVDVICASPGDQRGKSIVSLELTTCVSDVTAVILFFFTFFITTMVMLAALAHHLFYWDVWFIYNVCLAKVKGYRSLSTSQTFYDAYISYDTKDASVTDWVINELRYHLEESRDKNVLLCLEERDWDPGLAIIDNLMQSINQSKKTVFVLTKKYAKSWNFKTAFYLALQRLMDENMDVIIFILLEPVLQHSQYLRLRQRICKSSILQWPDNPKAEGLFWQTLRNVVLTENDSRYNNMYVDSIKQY
Summary of the method: (§1)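 HEK 293-Blue cells stably expressing hTLR7 or hTLR8 with an inducible SEAP reporter were incubated 16 h with compound under 1 µg/mL R848 stimulation. SEAP was read at 620 nm. Data were normalized to the R848 control, and IC50 was taken from concentration-response curves. […] Mean ± s.d., n = 3 independent experiments.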

[1] = target: T2, Toll-like receptor 7 (Homo sapiens) (UniProt Q9NYK1); assay: Inhibition of human TLR7 expressed in HEK293 cells assessed as reduction in R848-induced NFkappaB production at 50 uM incubated for 16 hrs by quanti-blue SEAP assay relative to control; format: cell-based; summary of the method: as §1
T2 sequence (whole entry): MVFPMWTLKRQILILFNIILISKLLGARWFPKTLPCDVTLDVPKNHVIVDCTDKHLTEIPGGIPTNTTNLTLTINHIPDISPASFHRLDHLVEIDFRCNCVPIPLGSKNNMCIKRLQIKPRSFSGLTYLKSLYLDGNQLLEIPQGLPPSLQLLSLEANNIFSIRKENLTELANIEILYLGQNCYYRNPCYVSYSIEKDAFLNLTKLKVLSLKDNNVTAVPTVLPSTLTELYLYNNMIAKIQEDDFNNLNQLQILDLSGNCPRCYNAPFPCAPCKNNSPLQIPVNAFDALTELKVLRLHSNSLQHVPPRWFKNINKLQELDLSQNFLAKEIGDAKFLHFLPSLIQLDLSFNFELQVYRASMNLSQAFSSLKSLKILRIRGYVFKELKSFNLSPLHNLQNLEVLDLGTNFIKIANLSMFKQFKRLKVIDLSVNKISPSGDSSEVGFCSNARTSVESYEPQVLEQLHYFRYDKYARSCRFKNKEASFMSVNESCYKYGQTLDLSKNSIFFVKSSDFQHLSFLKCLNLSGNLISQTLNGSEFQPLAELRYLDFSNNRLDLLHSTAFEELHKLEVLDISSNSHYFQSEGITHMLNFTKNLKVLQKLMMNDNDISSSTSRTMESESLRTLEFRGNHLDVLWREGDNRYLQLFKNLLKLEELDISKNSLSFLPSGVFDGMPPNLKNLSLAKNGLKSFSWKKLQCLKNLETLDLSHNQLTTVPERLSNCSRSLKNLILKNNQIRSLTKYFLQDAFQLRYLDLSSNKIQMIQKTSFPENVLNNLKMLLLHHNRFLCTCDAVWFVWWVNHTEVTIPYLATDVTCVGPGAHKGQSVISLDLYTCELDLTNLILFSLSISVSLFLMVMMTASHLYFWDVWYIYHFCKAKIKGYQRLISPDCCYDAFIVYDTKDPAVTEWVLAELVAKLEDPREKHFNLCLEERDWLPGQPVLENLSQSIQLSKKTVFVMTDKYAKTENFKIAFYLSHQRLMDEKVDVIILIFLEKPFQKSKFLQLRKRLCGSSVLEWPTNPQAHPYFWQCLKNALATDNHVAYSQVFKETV

[2] = target: T3, Toll-like receptor 8 (Homo sapiens) (UniProt Q9NR97); assay: Inhibition of human TLR8 expressed in HEK293 cells assessed as reduction in R848-induced NFkappaB production at 50 uM incubated for 16 hrs by quanti-blue SEAP assay relative to control; format: cell-based; summary of the method: as §1
T3 sequence (whole entry): T1 sequence (Q9NR97 whole entry)

[3] = target: T3, Toll-like receptor 8 (Homo sapiens); assay: Inhibition of human TLR8 expressed in HEK293 cells assessed as reduction in R848-induced NFkappaB production at 1.5 to 5 uM incubated for 16 hrs by quanti-blue SEAP assay; format: cell-based
Summary of the method: (§2)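 Selectivity panel in stably transfected HEK 293-Blue cells, each overexpressing one human TLR with an inducible SEAP reporter. Agonists: Pam3CSK4 (TLR1/2), Pam2CSK4 (TLR2/6), poly(I:C) (TLR3), LPS (TLR4), R848 (TLR7/8), ODN 2006 (TLR9). Cells were exposed to compound for 16 h. Activity = (raw − untreated)/(ligand + solvent − untreated), with ligand + solvent set as 100%.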

[4] = target: T2, Toll-like receptor 7 (Homo sapiens); assay: Inhibition of human TLR7 expressed in HEK293 cells assessed as reduction in resiquimod-induced NFkappaB production at 1.5 to 5 uM incubated for 16 hrs by quanti-blue SEAP assay; format: cell-based; summary of the method: as §2
Toll-like receptor 7 = target: T4, Toll-like receptor 7 (Homo sapiens, UniProt Q9NYK1); assay: Inhibition of human TLR7 expressed in HEK293 cells assessed as reduction in R848-induced NFkappaB production incubated for 16 hrs by quanti-blue SEAP assay; format: cell-based; summary of the method: as §1
T4 sequence (Q9NYK1 whole entry): T2 sequence (whole entry)

[5] = target: Toll-like receptor 8 (Homo sapiens) (UniProt Q9NR97); assay: Inhibition of human TLR8 expressed in HEK293 cells assessed as reduction in resiquimod-induced NFkappaB production at 1.5 to 5 uM incubated for 16 hrs by quanti-blue SEAP assay
[6] = target: Toll-like receptor 7 (Homo sapiens) (UniProt Q9NYK1); assay: Inhibition of human TLR7 expressed in HEK293 cells assessed as reduction in R848-induced NFkappaB production incubated for 16 hrs by quanti-blue SEAP assay; conditions: concentration not given here

IC50 (Toll-like receptor 8): 7.26 µM
SMILES: c1ccc(Oc2ccc(-c3nnco3)cc2)cc1

inhibition [1]: 20 to 30% | inhibition [2]: 20 to 30%
SMILES: Nc1cccc(F)c1C(=O)Nc1ccc(Oc2cc(C(F)(F)F)cc(C(F)(F)F)c2)cc1

inhibition [3]: 0% | inhibition [4]: 0%
SMILES: O=C(Nc1ccc(Oc2cc(C(F)(F)F)cc(C(F)(F)F)c2)cc1)c1c(F)c(F)c(F)c(F)c1F

IC50 (Toll-like receptor 7): > 50 µM | IC50 (Toll-like receptor 8): > 50 µM
SMILES: Fc1cccc(Cl)c1CNc1ccc(Oc2cc(C(F)(F)F)cc(C(F)(F)F)c2)cc1

IC50 (Toll-like receptor 7): > 50 µM | inhibition [3]: 0%
SMILES: O=C(Nc1ccc(Oc2cc(C(F)(F)F)cc(C(F)(F)F)c2)cc1)c1ncccc1F

IC50 (Toll-like receptor 8): 2.04 µM
SMILES: O=C(Nc1ccc(Oc2cc(Cl)cc(C(F)(F)F)c2)cc1)c1c(F)cccc1Cl

IC50 (Toll-like receptor 7): > 50 µM | IC50 (Toll-like receptor 8): 3 µM
SMILES: O=C(Nc1ccc(Oc2cc(C(F)(F)F)cc(C(F)(F)F)c2)cc1)c1ccccc1F

IC50 [5]: 2.9 µM | inhibition [6]: 0%
SMILES: CN(C(=O)c1c(F)cccc1Cl)c1ccc(Oc2cc(C(F)(F)F)cc(C(F)(F)F)c2)cc1

IC50 (Toll-like receptor 7): > 50 µM | IC50 (Toll-like receptor 8): > 50 µM
SMILES: O=C(Nc1ccc(Oc2cc(C(F)(F)F)cc(C(F)(F)F)c2)cc1)c1c(F)cccc1OC(F)(F)F

IC50 (Toll-like receptor 7): > 50 µM | inhibition [2]: 20 to 30%
SMILES: O=C(Nc1ccc(Oc2cc(C(F)(F)F)cc(C(F)(F)F)c2)cc1)c1ccc2nc[nH]c2c1

inhibition [3]: 0% | inhibition [4]: 0%
SMILES: Fc1cccc(I)c1-c1nc2cc(Oc3cc(C(F)(F)F)cc(C(F)(F)F)c3)ccc2[nH]1

inhibition [3]: 0% | inhibition [4]: 0%
SMILES: O=C(Nc1ccc(Oc2cc(C(F)(F)F)cc(C(F)(F)F)c2)cc1)c1ccco1

inhibition [4]: 0% | IC50 (Toll-like receptor 8): 3.2 µM
SMILES: O=C(Nc1ccc(Oc2cc(C(F)(F)F)cc(C(F)(F)F)c2)cc1)c1sccc1Cl

IC50 (Toll-like receptor 8): 1.59 µM
SMILES: O=C(Nc1ccc(Oc2cc(F)cc(C(F)(F)F)c2)cc1)c1c(F)cccc1Cl

inhibition [3]: 0%
SMILES: N#Cc1c(Cl)cccc1Oc1ccc(-c2ncco2)cc1

inhibition [3]: 0% | inhibition [4]: 0%
SMILES: O=S(=O)(Nc1ccc(Oc2cc(C(F)(F)F)cc(C(F)(F)F)c2)cc1)c1ccccc1F

IC50 [5]: 7.1 µM | inhibition [6]: 0%
SMILES: O=C(Nc1c(F)cccc1Cl)c1ccc(Oc2cc(C(F)(F)F)cc(C(F)(F)F)c2)cc1

inhibition [2]: 20 to 30% | inhibition [4]: 0%
SMILES: O=C(Nc1ccc(Oc2cc(C(F)(F)F)cc(C(F)(F)F)c2)cc1)c1cc(I)ccc1F

IC50 (Toll-like receptor 7): 4.73 µM | IC50 (Toll-like receptor 8): 2.63 µM
SMILES: O=C(Nc1ccc(Oc2cc(C(F)(F)F)cc(C(F)(F)F)c2)cc1O)c1c(F)cccc1I

IC50 (Toll-like receptor 7): > 50 µM | IC50 (Toll-like receptor 8): > 50 µM
SMILES: O=C(Nc1ccc(Oc2cc(C(F)(F)F)cc(C(F)(F)F)c2)cc1)c1ccc(I)cc1F

inhibition [1]: 20 to 30% | inhibition [2]: 20 to 30%
SMILES: O=C(Nc1ccc(Oc2cc(C(F)(F)F)cc(C(F)(F)F)c2)cc1)c1c(O)cccc1F
